Results on ten molecules are retold here after ChEMBL document CHEMBL4425094, “Novel Benzo[a]quinolizidine Analogs Induce Cancer Cell Death through Paraptosis and Apoptosis” (J Med Chem, 2016).

One assay has as its system MDA-MB-231. Put plainly: Cytotoxicity against human MDA-MB-231 cells assessed as cell growth inhibition after 24 hrs by MTT assay. Type of assay: functional, cell-based. The following applies: MDA-MB-231, 24 h. In a few lines: (§1)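 Cells seeded 24 h in RPMI 1640 + 10% FBS. RWPE-1 was kept in K-SFM with bovine pituitary extract and EGF. Cells then exposed to compounds for 24 h at 37 °C, 5% CO2, with DMSO vehicle and docetaxel as positive control. MTT added for 4 h, absorbance read at 570 nm. Triplicate runs, IC50 reported as mean of three experiments.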
A general note: Tetrazolium dyes change colour on reduction, which living cells bring about.

A further assay has as its system HeLa. Put plainly: Cytotoxicity against human HeLa cells assessed as cell growth inhibition after 24 hrs by MTT assay. Type of assay: functional, cell-based. In a few lines:
as §1

The test system of another assay is RWPE-1. Description: Cytotoxicity against human RWPE1 cells assessed as cell growth inhibition after 24 hrs by MTT assay. Type of assay: cell-based. The note with it: RWPE-1, 24 h. In a few lines: as §1
In the next assay the test system is PC-3. Description: Cytotoxicity against human PC3 cells assessed as cell growth inhibition after 24 hrs by MTT assay. Type of assay: functional, cell-based. The following applies: PC-3, 24 h. In a few lines:
as §1

The subject of a further assay is DU-145. Put plainly: Cytotoxicity against human DU145 cells assessed as cell growth inhibition after 24 hrs by MTT assay. Type of assay: functional, cell-based. The following applies: DU-145, 24 h. In a few lines: as §1
A further assay deals with K562. Description: Cytotoxicity against human K562 cells assessed as cell growth inhibition after 24 hrs by MTT assay. Type of assay: functional, cell-based. The note with it: K562, 24 h. In a few lines:
as §1

A further assay concerns MCF7. Description: Cytotoxicity against human MCF7 cells assessed as cell growth inhibition after 24 hrs by MTT assay. In kind it is functional, cell-based. The note with it: MCF7, 24 h. A digest of the protocol: as §1

Some results are limits rather than exact numbers.

In the case of `C[C@@H]1C[C@@](C)(O)C[C@H]2c3cc(OCc4cc(F)cc(F)c4)c(OCc4cc(F)cc(F)c4)cc3CCN12`, the IC50 (usually the point on the concentration scale where inhibition reaches its midpoint) was determined as 2.81 µM with MDA-MB-231; 1.29 µM with HeLa; 4.45 µM in the assay on RWPE-1; 1.29 µM with PC-3; 1.33 µM in the assay on DU-145; 1.13 µM in the assay with K562. Moreover, the IC50 in the assay with MCF7 is 1.98 µM.

Turning to `O[C@@H]1C[C@@H](c2ccccc2)N2CCc3cc(OCc4ccccc4)c(OCc4ccccc4)cc3[C@@H]2C1`, the IC50 in the assay on MDA-MB-231 was 11.8 µM; in the assay on HeLa, 11.2 µM; in the assay with RWPE-1 it was 40 to 86.8 µM; with PC-3, 8.37 µM; with DU-145, 12 µM; in the assay with K562, 6.96 µM. Further, the half-inhibitory concentration (IC50) with MCF7 is 20.1 µM.

Consider `O[C@@H]1C[C@@H](c2ccc(-c3ccccc3)cc2)N2CCc3cc(OCc4ccccc4)c(OCc4ccccc4)cc3[C@@H]2C1`, for which the IC50 turned out to be 3.28 µM with MDA-MB-231; 3.42 µM with HeLa; 4.42 µM with RWPE-1; 1.16 µM in the assay with PC-3; 1.36 µM in the assay with DU-145; 3.24 µM in the assay with K562. Besides, the IC50 in the assay with MCF7 is 0.28 µM.

`COc1ccc([C@@H]2C[C@H](O)C[C@H]3c4cc(OCc5ccccc5)c(OCc5ccccc5)cc4CCN23)cc1OC`: the 50% inhibitory concentration (IC50) in the assay on MDA-MB-231, in the assay on HeLa, in the assay on RWPE-1, in the assay on PC-3, in the assay with DU-145 and in the assay on K562 was above 20 µM each time. Moreover, in the assay on MCF7, the IC50 is above 20 µM.

For `COc1cc2c(cc1OC)[C@@H]1C[C@@H](O)C[C@@H](c3ccccc3)N1CC2`, the IC50 in the assay on MDA-MB-231, in the assay with HeLa, with RWPE-1, with PC-3, with DU-145 and in the assay on K562 was above 20 µM in each case. Further, the IC50 with MCF7 is above 20 µM.

As for `CCCCCCCCCCCCCCCCOc1cc2c(cc1OCCCCCCCCCCCCCCCC)[C@@H]1CC(=O)C[C@@H](C)N1CC2`, the IC50 in the assay with MDA-MB-231, in the assay with HeLa, in the assay with RWPE-1, in the assay with PC-3, in the assay with DU-145 and in the assay on K562 was above 20 µM throughout. Besides, in the assay with MCF7, the IC50 was above 20 µM.

For the molecule `CCCCCCOc1cc2c(cc1OCCCCCC)[C@@H]1CC(=O)C[C@@H](C)N1CC2` (relative stereo), the IC50 in the assay on MDA-MB-231, with HeLa, in the assay on RWPE-1, in the assay with PC-3, in the assay on DU-145 and with K562 was above 20 µM in each case. For the same molecule, in the assay with MCF7, the IC50 is above 20 µM.

With `CCCCCCCCCCCCCCCCOc1cc2c(cc1OCCCCCCCCCCCCCCCC)[C@@H]1C[C@@H](O)C[C@@H](C)N1CC2`, the IC50 with MDA-MB-231, in the assay with HeLa, with RWPE-1, in the assay with PC-3, in the assay on DU-145 and in the assay on K562 was above 20 µM throughout. For the same molecule, the IC50 in the assay with MCF7 was above 20 µM.

In the case of `CCC[C@@H]1C[C@H](O)C/C=C(/CC)[C@H]2c3cc(OCc4ccccc4)c(OCc4ccccc4)cc3CCN12`, the IC50 in the assay on MDA-MB-231, with HeLa, with RWPE-1, in the assay with PC-3, in the assay on DU-145 and in the assay with K562 was above 20 µM in each case. Moreover, in the assay with MCF7, the IC50 is above 20 µM.

In the case of `CC1(C)CC(=O)C[C@H]2c3cc(OCc4ccccc4)c(OCc4ccccc4)cc3CCN21`, the IC50 in the assay on MDA-MB-231, in the assay on HeLa, in the assay with RWPE-1, in the assay on PC-3, in the assay with DU-145 and in the assay with K562 was above 20 µM each time. The IC50 with MCF7 was above 20 µM.
